Data on 2 compounds can be found in ChEMBL document CHEMBL4373712, “Bioactivatable Pseudotripeptidization of Cyclic Dipeptides To Increase the Affinity toward Oligopeptide Transporter 1 for Enhanced Oral Absorption: An Application to Cyclo(l-Hyp-l-Ser) (JBP485)” (J Med Chem, 2019).

Data set [1] is described as follows: Half life in Sprague-Dawley rat liver homogenates at 5 mM by HPLC analysis. The format is ADME, tissue-based. The gist of the method:
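Jejunum and liver homogenates from male SD rats in pH 7.4 PBS, adjusted to 200 µg/mL protein, and rat plasma. Each incubated with compound at 5 mM at 37 °C.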

The target of data set [2] is T1, Solute carrier family 22 member 3 (Homo sapiens, UniProt O75751).
T1 sequence (O75751 whole entry): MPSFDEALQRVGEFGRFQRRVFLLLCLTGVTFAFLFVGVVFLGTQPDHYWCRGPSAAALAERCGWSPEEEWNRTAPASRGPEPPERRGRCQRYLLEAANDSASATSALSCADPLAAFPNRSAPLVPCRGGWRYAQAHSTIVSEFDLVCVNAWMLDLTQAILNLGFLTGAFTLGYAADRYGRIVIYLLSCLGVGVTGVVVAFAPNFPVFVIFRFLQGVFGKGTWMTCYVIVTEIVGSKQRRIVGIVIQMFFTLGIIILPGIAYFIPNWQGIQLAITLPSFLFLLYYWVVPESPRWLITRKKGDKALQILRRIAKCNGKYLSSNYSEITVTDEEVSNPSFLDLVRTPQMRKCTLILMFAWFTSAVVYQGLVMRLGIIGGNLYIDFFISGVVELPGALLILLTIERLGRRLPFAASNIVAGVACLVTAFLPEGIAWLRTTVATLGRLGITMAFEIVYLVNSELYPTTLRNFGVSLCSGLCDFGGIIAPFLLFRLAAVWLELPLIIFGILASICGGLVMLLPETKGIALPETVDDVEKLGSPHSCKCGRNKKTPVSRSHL
Description: Substrate activity at OCT3 in human Caco2 cells assessed as protein-mediated drug uptake at 0.5 mM measured after 10 mins in absence of OCT1 substrate metformin by UPLC-MS/MS analysis. The note with it: caco-2, 10 min, 500 µM. The format is ADME, cell-based. The gist of the method: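 Caco-2 cells in 24-well plates took up 0.5 mM compound for 10 min at 37 °C, with or without 50 mM captopril ([…]) or metformin (OCT1-3 substrate). Cells were washed in ice-cold PBS and homogenised in water; lysate protein was measured and drug assayed by UPLC-MS/MS. n=3.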

The target in data set [3] is T2, Solute carrier family 15 member 1 (Rattus norvegicus, UniProt P51574).
T2 sequence (P51574 whole entry): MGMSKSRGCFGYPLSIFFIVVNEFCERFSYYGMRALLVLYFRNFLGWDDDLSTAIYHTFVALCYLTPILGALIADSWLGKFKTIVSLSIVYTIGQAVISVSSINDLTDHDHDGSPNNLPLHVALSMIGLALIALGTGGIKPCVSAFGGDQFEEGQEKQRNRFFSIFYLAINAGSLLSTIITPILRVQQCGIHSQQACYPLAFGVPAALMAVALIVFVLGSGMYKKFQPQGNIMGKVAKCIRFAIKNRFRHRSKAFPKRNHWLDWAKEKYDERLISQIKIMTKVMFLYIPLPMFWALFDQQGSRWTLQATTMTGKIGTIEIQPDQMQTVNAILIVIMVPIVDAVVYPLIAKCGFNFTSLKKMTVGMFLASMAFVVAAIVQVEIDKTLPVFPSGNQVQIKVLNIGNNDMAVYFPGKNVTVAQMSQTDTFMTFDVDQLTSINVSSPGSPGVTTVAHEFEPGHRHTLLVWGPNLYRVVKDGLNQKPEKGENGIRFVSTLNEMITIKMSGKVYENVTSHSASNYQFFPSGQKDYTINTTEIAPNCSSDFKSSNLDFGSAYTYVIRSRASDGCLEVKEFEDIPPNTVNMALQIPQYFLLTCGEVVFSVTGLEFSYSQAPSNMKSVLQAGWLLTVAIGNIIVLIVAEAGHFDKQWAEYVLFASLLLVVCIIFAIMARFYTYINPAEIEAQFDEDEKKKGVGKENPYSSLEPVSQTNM
Put plainly: Ratio of compound effect for substrate activity at PEPT1 in Sprague-Dawley rat jejunum assessed as effective permeability in absence of non-metabolized PEPT1 substrate Gly-Sar to compound effect for substrate activity at PEPT1 in Sprague-Dawley rat jejunum assessed as effective permeability in presence of non-metabolized PEPT1 substrate Gly-Sar. The format is ADME.

Data set [4] can be described thus: Half life in pH 5.8 phosphate buffer at 5 mM by HPLC analysis. The format is physicochemical. The gist of the method: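 Compound at 5 mM in 0.1 M HCl, pH 4.5 acetate buffer, pH 5.8/6.8/7.2 phosphate buffers, SGF (pH 1.2) and SIF (pH 6.8), prepared per Chinese Pharmacopoeia. Samples taken at 0-20 h and analyzed by HPLC-UV. k = 2.303×slope of log C versus time; t1/2 = 0.693/k.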

The target of data set [5] is T3, Solute carrier family 15 member 1 (Homo sapiens, UniProt P46059).
T3 sequence (P46059 whole entry): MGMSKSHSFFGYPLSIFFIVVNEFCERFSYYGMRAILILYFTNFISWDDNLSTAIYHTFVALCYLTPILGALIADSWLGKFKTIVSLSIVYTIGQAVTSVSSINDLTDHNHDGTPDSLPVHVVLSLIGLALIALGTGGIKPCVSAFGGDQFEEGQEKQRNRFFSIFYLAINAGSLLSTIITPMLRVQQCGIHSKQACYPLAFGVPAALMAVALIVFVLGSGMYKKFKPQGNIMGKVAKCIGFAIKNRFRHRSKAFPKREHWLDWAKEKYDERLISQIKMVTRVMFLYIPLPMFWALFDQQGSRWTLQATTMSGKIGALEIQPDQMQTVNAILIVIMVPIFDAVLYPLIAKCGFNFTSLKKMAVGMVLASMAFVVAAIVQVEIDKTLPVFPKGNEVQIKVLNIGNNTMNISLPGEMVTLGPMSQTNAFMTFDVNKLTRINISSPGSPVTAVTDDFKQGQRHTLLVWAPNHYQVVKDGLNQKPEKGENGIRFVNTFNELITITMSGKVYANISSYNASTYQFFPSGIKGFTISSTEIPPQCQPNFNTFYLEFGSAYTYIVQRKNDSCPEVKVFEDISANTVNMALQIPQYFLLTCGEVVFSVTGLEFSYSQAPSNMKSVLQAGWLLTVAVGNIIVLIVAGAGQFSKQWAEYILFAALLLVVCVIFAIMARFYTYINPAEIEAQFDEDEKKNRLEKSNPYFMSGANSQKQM
Put plainly: Substrate activity at PEPT1 in human Caco2 cells assessed as inhibition of Gly-Sar uptake measured after 10 mins by UPLC-MS/MS analysis. It counts as cell-based. Put shortly: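 Caco-2 cells with 0.5 mM Gly-Sar probe substrate and competitor at 0.5–50 mM. IC50 by nonlinear fitting; n=3.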

Each structure is given as a SMILES string. Bounds are passed on as bounds.

As for `CC(C)[C@H](N)C(=O)OC[C@@H]1NC(=O)[C@@H]2C[C@@H](O)CN2C1=O`, the half-life – broadly, the time needed for the level to fall by half in the phase considered – at 5000 µM in data set [1] was 0.86 h; in data set [4], > 20 h. The Drug uptake result in data set [2] is listed as “Not Active”. The Ratio in data set [3] turned out to be 6.8. Moreover, the half-inhibitory concentration (IC50) (usually the concentration at which inhibition is half-maximal) in data set [5] turned out to be 2.9 mM.

With `O=C1N[C@@H](CO)C(=O)N2C[C@H](O)C[C@@H]12`, the half-life at 5000 µM in data set [1] and in data set [4] was > 20 h each time. For the same compound, the Drug uptake result in data set [2] is recorded as “Not Active”. For the same compound, the Ratio in data set [3] was 2.5. Also, in data set [5], the IC50 amounted to 18.2 mM.
